Assay results taken from ChEMBL document CHEMBL4138301, “Discovery of Tetralones as Potent and Selective Inhibitors of Acyl-CoA:Diacylglycerol Acyltransferase 1” (ACS Med Chem Lett, 2018).
Converted amounts (≈) assume the structure as drawn.

Columns and labels:
[1] = Kinetic solubility of the compound in pION buffer at pH 7.4 measured after 18 hrs; format: physicochemical; conditions: read-out: Kinetic_solubility
[2] = Oral bioavailability in Sprague-Dawley rat at 2 mg/kg; format: ADME, organism-based; conditions: in vivo
Procedure, shortened: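 Male animals, n = 3 per species: C57BL/6J mouse at 2.2 mg/kg IV and 2.7 mg/kg PO; Sprague–Dawley rat at 1 mg/kg IV and 2 mg/kg PO; Beagle dog at 1.8 mg/kg IV and 5.3 mg/kg PO. Plasma clearance, Vss, IV half-life and oral %F were derived from the plasma profiles.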

[3] = target: T1, Diacylglycerol O-acyltransferase 1 (Mus musculus) (UniProt Q9Z2A7); assay: Inhibition of DGAT1 in mouse C2C12 cells at 300 nM using [14C] oleic acid as substrate measured after 20 mins by phosphorimaging method relative to control; format: cell-based
T1 sequence (whole entry): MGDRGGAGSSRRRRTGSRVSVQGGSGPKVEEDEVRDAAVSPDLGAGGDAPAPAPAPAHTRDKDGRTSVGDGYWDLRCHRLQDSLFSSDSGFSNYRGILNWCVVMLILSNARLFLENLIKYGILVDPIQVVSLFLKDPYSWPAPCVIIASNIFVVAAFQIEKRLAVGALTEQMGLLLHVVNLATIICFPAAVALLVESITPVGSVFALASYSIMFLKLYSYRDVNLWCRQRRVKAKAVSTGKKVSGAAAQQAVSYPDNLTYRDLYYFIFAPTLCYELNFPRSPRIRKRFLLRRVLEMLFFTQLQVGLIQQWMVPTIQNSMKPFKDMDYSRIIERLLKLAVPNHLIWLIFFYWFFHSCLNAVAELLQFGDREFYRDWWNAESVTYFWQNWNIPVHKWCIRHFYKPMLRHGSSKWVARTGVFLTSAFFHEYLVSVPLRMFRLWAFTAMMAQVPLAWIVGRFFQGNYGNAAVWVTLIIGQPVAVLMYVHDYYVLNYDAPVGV

Mus musculus = assay: In vivo inhibition of DGAT1 in corn oil-induced Swiss albino mouse hypertriglyceridemia model assessed as reduction in plasma triglyceride level at 0.3 mg/kg, po pretreated for 30 mins followed by coil oil challenge measured after 2.5 hrs relative to control; format: functional
Procedure, shortened: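 Male Swiss Albino mice were fasted overnight, then dosed orally at 0.03, 0.1, 0.3, 1, 3 or 10 mg/kg. Thirty minutes later they received an oral corn oil bolus of 5 mL/kg.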

solubility kinetic at 18 h [1] [µg/mL] | SMILES | also measured
30 (≈ 60.4 µM) | O=C(O)CC1(CC(F)(F)F)CCc2cc(-c3ccc(NC(=O)Nc4ccccc4)cc3)ccc2C1=O (centres undefined) | 
151 (≈ 277 µM) | CC[C@@]1(CC(=O)O)CCc2cc(-c3ccc(NC(=O)Nc4cccc(C(F)(F)F)c4)cc3Cl)ccc2C1=O | bioavailability [2]: 23%
39 (≈ 76.4 µM) | CCC1(CC(=O)O)CCc2cc(-c3ccc(NC(=O)Nc4cccc(C(F)(F)F)c4)cc3)ccc2C1=O (racemic) | inhibition [3]: 62%
46 (≈ 90.1 µM) | CCC1(CC(=O)O)CCc2cc(-c3ccc(NC(=O)Nc4ccc(C(F)(F)F)cc4)cc3)ccc2C1=O (centres undefined) | 
0.4 (≈ 0.839 µM) | CC[C@]1(CC(=O)O)CCc2cc(-c3ccc(NC(=O)Nc4ccc(Cl)cc4)cc3)ccc2C1=O | 
40 (≈ 87.2 µM) | COc1cccc(NC(=O)Nc2ccc(-c3ccc4c(c3)CCC(C)(CC(=O)O)C4=O)cc2)c1 (centres undefined) | 
 | Nc1ncnc2c1C(=O)N(c1ccc([C@H]3CC[C@H](CC(=O)O)CC3)cc1)CCO2 [PF-04620110] | inhibition in vivo at 0.3 mg/kg (Mus musculus): 94%
100 (≈ 210 µM) | CCC1(CC(=O)O)CCc2cc(-c3ccc(NC(=O)Nc4ccc(Cl)cc4)cc3)ccc2C1=O (racemic) | inhibition [3]: 72%
6 (≈ 12.7 µM) | CCC1(CC(=O)O)CCc2cc(-c3ccc(NC(=O)Nc4cccc(OC)c4)cc3)ccc2C1=O (centres undefined) | 
101 (≈ 212 µM) | CCC1(CC(=O)O)CCc2cc(-c3ccc(NC(=O)Nc4cccc(Cl)c4)cc3)ccc2C1=O (centres undefined) | 
38 (≈ 82.5 µM) | CCC1(CC(=O)O)CCc2cc(-c3ccc(NC(=O)Nc4cccc(F)c4)cc3)ccc2C1=O (centres undefined) | 
74 (≈ 162 µM) | CCCC1(CC(=O)O)CCc2cc(-c3ccc(NC(=O)Nc4ccccc4)cc3)ccc2C1=O (centres undefined) | 
26 (≈ 50.9 µM) | CCC1(CC(=O)O)CCc2cc(-c3ccc(NC(=O)Nc4ccccc4C(F)(F)F)cc3)ccc2C1=O (centres undefined) | 
72 (≈ 145 µM) | CC1(CC(=O)O)CCc2cc(-c3ccc(NC(=O)Nc4cccc(C(F)(F)F)c4)cc3)ccc2C1=O (centres undefined) | 
5 (≈ 10.5 µM) | CC[C@@]1(CC(=O)O)CCc2cc(-c3ccc(NC(=O)Nc4ccc(Cl)cc4)cc3)ccc2C1=O | inhibition [3]: 83%
